Published values pooled from the literature.
Lines come from different studies, so protocols differ.
BCHE: Cholinesterase (BCHE, Equus caballus, UniProt P81908)
PTGS1: Prostaglandin G/H synthase 1 (PTGS1, Ovis aries, UniProt P05979)

The inhibition of `COc1cc2c(cc1OC)C(=O)N(Cc1nccc3ccccc13)C2` is reported as 2% (BCHE; enzyme activity; inhibitor; Ellman; 1 µM).
The inhibition of `CS(=O)(=O)c1ccc(-c2ncc(Cl)cc2-c2nc3ccccc3s2)cc1` is reported as 0% (PTGS1; enzyme activity; inhibitor; absorbance; 10 µM).
For `Cn1cc(-c2cc(F)cc(N3CCn4c(cc5c4CCCC5)C3=O)c2CO)cc(Nc2ccc(N3CCN(C4COC4)CC3)cn2)c1=O`, the inhibition was -12% (Dual specificity mitogen-activated protein kinase kinase 3 (MAP2K3, Homo sapiens, UniProt P46734); enzyme activity; inhibitor; 0.1 µM).
For `COc1ccc2[nH]cc(CCN3Cc4cc(OC)c(OC)cc4C3=O)c2c1`, the inhibition was 19% (BCHE; enzyme activity; inhibitor; Ellman; 1 µM).
`NS(=O)(=O)c1ccc(-c2ncc(Cl)cc2-c2nc3ccccc3s2)cc1` has an inhibition of 6.6% (PTGS1; enzyme activity; inhibitor; absorbance; 10 µM).
With `COc1cc2c(cc1OC)C(=O)N(Cc1ccc3ccccc3n1)C2` the inhibition was -0.7% (BCHE; enzyme activity; inhibitor; Ellman; 1 µM).
`Cc1ccc(-c2nc3ccccc3s2)c(-c2cccc(O)c2)c1` has an inhibition of 11.7% (PTGS1; enzyme activity; inhibitor; absorbance; 10 µM).
For `COc1cc2c(cc1OC)C(=O)N(Cc1n[nH]c3ccccc13)C2`, the inhibition was -2.7% (BCHE; enzyme activity; inhibitor; Ellman; 1 µM).
For `Cc1ccc(-c2nc3ccccc3s2)c(-c2ccc(S(N)(=O)=O)cc2)c1`, the inhibition was 9.6% (PTGS1; enzyme activity; inhibitor; absorbance; 10 µM).
`COc1cc2c(cc1OC)C(=O)N(CC1CCN(Cc3ccc(F)nc3)CC1)C2` gave an inhibition of -4.8% (BCHE; enzyme activity; inhibitor; Ellman; 1 µM).
`C#Cc1n[nH]c2c(-c3cn(C(C)c4ccccn4)c(=O)[nH]c3=O)cc(F)cc12` (stereo not drawn) has an inhibition of 3.8% (Activin receptor type-1B (ACVR1B, Homo sapiens, UniProt P36896); enzyme activity; inhibitor; 1 µM).
With `CS(=O)(=O)c1ccc(-c2ncccc2-c2nc3ccccc3s2)cc1` the inhibition was 21.5% (PTGS1; enzyme activity; inhibitor; absorbance; 10 µM).
`Cn1cc(-c2cccc(N3CCc4c(sc5c4CC(C)(C)C5)C3=O)c2CO)cc(Nc2ccncn2)c1=O` has an inhibition of 6% (Serine/threonine-protein kinase MRCK alpha (CDC42BPA, Homo sapiens, UniProt Q5VT25); enzyme activity; inhibitor; 1 µM).
The inhibition of `NS(=O)(=O)c1ccc(-c2ncccc2-c2nc3ccccc3s2)cc1` is reported as 0% (PTGS1; enzyme activity; inhibitor; absorbance; 10 µM).
With `COc1cc2c(cc1OC)C(=O)N(CC1CCN(Cc3ccccn3)CC1)C2` the inhibition was 5.4% (BCHE; enzyme activity; inhibitor; Ellman; 1 µM).
`c1ccc(C(NCCNC(c2ccccc2)c2ccccc2)c2ccccc2)cc1` has an inhibition of 14% (Type-2 angiotensin II receptor (AGTR2, Homo sapiens, UniProt P50052); cell-free assay; 10 µM).
With `O=C(Nc1ccc(F)c(C(F)(F)F)c1)Nc1nnc(-c2ccncc2)s1` the inhibition was 99% (RecQ-like DNA helicase BLM (BLM, Homo sapiens, UniProt P54132); enzyme activity; inhibitor; 50 µM).
The inhibition of `CC(C)N1CCC[C@H]1CNC(=O)c1cn(C2CCCC2)c(=O)c2c1c1ccccc1n2C` is reported as 11% (Androgen receptor (Ar, Rattus norvegicus, UniProt P15207); ligand displacement; radioligand; 10 µM).
